This note sets out measurements from paper PMC5193105 (Proteins, 2016).

SMILES strings stand for the structures.

One experiment deals with hPFKFB2 Y428A mutant (Homo sapiens, UniProt O60825, Y428A). As to the kind of experiment: 2-kinase inhibition assay. Format: biochemical. To be noted: for Ki: Citrate Kis. Summed up:
(§1)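 His-tagged enzyme was expressed in E. coli BL21 C41(DE3) and purified by Ni-NTA then SP Sepharose. Step 1 used 130 nM enzyme in 20 mM TES pH 8.0, 1 mM DTT, 2 mM MgCl2 and 0.5% tween, with varied citrate, ATP and Fru-6-P (fixed substrate 250 μM), for 10 min at 25°C. Reactions were KOH-stopped and neutralized. Fru-2,6-P2 was read by PPi-PFK/aldolase/TPI/[…] coupling as A340 over 30 min. Constants came from non-linear regression.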

In a further experiment the target is wildtype hPFKFB2 (Homo sapiens, UniProt O60825). Put plainly: 2-kinase inhibition assay. In kind it is biochemical. Conditions: wild-type; for Ki: Citrate Kis. The method, boiled down:
as §1

Where [1] appears, read: Y428A, variable substrate ATP, fixed substrate F6P 250μM.
Where [2] appears, read: variable substrate ATP, fixed substrate F6P 250μM.

wildtype hPFKFB2, sequence (O60825 whole entry): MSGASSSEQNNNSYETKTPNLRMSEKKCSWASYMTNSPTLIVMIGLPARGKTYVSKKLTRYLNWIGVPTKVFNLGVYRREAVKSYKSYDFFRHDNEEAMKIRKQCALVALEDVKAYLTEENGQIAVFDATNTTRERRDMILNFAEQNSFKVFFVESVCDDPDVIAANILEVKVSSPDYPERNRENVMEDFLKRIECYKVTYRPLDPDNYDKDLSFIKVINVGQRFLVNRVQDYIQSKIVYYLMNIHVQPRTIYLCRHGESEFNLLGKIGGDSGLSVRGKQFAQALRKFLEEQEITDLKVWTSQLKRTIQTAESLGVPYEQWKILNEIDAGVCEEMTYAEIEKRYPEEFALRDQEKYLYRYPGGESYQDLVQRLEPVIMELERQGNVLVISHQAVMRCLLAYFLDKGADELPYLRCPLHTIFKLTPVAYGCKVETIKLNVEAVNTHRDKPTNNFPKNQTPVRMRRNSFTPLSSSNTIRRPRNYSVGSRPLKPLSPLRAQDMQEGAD
hPFKFB2 Y428A mutant, sequence (O60825 whole entry Y428A): as the sequence (O60825 whole entry) above, with Y428A counted along it

Consider `Nc1ncnc2c1ncn2[C@@H]1O[C@H](COP(=O)(O)OP(=O)(O)OP(=O)(O)O)[C@@H](O)[C@H]1O` [ATP], for which the KmATP at hPFKFB2 Y428A mutant (Y428A) came to 40.7 ± 4.2 µM; at wildtype hPFKFB2, 38.8 ± 5.3 µM.
With `O=C(O)CC(O)(CC(=O)O)C(=O)O` [Citrate], the Ki on hPFKFB2 Y428A mutant (setting [1]) amounted to 2.43 ± 1 µM; on hPFKFB2 Y428A mutant (Y428A, variable substrate F6P, fixed substrate ATP 250μM), 67.3 ± 4.2 µM; on wildtype hPFKFB2 (setting [2]), 50.2 µM; on wildtype hPFKFB2 (variable substrate F6P, fixed substrate ATP 250μM), 80.3 ± 6.5 µM. Moreover, the “increase in affinity for the inhibitor, Y428A versus wild-type” value on hPFKFB2 Y428A mutant (Kis with ATP as variable substrate, from 50.2 μM to 2.4 μM) is reported as 20 fold. Also, the “Citrate Kii” value at hPFKFB2 Y428A mutant (setting [1]) came out at 3.05 ± 1.4 µM; on wildtype hPFKFB2 (setting [2]), 58.75 ± 9.9 µM. For the same compound, the “inhibition mechanism (in words)” value at wildtype hPFKFB2 (versus ATP) is on record as “non-competitive inhibitor”; against wildtype hPFKFB2 (versus F6P) it was “competitive inhibitor”.
Consider `O=C(CO)[C@@H](O)[C@H](O)[C@H](O)COP(=O)(O)O` [F6P, fructose-6-phosphate], for which the results for the KmF6P on hPFKFB2 Y428A mutant (Y428A) and on wildtype hPFKFB2 were 13.8 ± 4.3 µM and 80.3 ± 7.6 µM, respectively. For the same compound, the “increase in affinity for Fru-6-P, Y428A versus wild-type” value on hPFKFB2 Y428A mutant (from Km values) is recorded as 6 fold.

The term Ki denotes the equilibrium dissociation constant of an inhibitor or competing ligand from its target. A lower Ki goes with higher affinity.
